How the values were obtained:
[1] = Protein binding in Beagle dog plasma at 5 uM; format: ADME, cell-free, Canis lupus familiaris; details: read-out: PPB (converted)
[2] = Protein binding in cynomolgus monkey plasma at 5 uM; format: ADME, cell-free, Macaca fascicularis; details: read-out: PPB (converted)
B16-F10 [3] = assay: Antitumor activity against mouse B16F10 cells xenografted in C57BL/6 mouse assessed as tumor volume at 12.5 mg/kg/day, po after 14 days; format: functional
B16-F10 [4] = assay: Antitumor activity against mouse B16F10 cells xenografted in C57BL/6 mouse assessed as growth inhibition at 12.5 mg/kg/day, po after 14 days relative to control; format: functional
B16-F10 [5] = assay: Potentiation of temozolomide-induced cytotoxicity against mouse B16F10 cells xenografted in C57BL/6 mouse assessed as growth inhibition at 12.5 mg/kg/day, po after 17 days relative to temozolomide monotherapy; format: functional
Outline: (§1)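 B16F10 syngeneic model: 6×10^4 cells in 50% matrigel injected sc into the flank of 6–8 week old female C57BL/6 mice (20 g), allocated to groups by injection order. Inhibitor given po bid days 6–11 at 1, 5 or 12.5 mg/kg/day; temozolomide 50 mg/kg/day po qd days 6–11. Tumor volume by caliper as L×W²/2; TGI versus temozolomide alone.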

B16-F10 [6] = assay: Potentiation of temozolomide-induced cytotoxicity against mouse B16F10 cells xenografted in C57BL/6 mouse assessed as growth inhibition at 5 mg/kg/day, po after 17 days relative to temozolomide monotherapy; format: functional; outline: as §1
B16-F10 [7] = assay: Potentiation of temozolomide-induced cytotoxicity against mouse B16F10 cells xenografted in C57BL/6 mouse assessed as growth inhibition at 1 mg/kg/day, po after 17 days relative to temozolomide monotherapy; format: functional; outline: as §1
MX1 [8] = assay: Potentiation of carboplatin-induced cytotoxicity against human MX1 cells xenografted in SCID mouse assessed as growth inhibition at 1 mg/kg/day, sc osmotic minipump after 42 days relative to carboplatin monotherapy; format: functional; details: route subcutaneous
Outline: (§2)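 MX-1 xenograft: 0.2 cc of 1:10 tumor brei injected sc into the flank of female SCID mice on day 0; size-matched on day 15, 10 mice/group. Inhibitor 1–50 mg/kg/day by sc osmotic minipump for 14 days from day 18; carboplatin 10 mg/kg ip on days 20, 24 and 28. Caliper volumes as L×W²/2; TGI relative to carboplatin alone.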

MX1 [9] = assay: Potentiation of carboplatin-induced cytotoxicity against human MX1 cells xenografted in SCID mouse assessed as growth inhibition at 12.5 mg/kg/day, sc osmotic minipump after 42 days relative to carboplatin monotherapy; format: functional; details: route subcutaneous; outline: as §2
MX1 [10] = assay: Potentiation of carboplatin-induced cytotoxicity against human MX1 cells xenografted in SCID mouse assessed as growth inhibition at 5 mg/kg/day, sc osmotic minipump after 42 days relative to carboplatin monotherapy; format: functional; details: route subcutaneous; outline: as §2
MX1 [11] = assay: Potentiation of cyclophosphamide-induced cytotoxicity against human MX1 cells xenografted in SCID mouse assessed as growth inhibition at 5 mg/kg/day, sc osmotic minipump after 48 days relative to cyclophosphamide monotherapy; format: functional; details: route subcutaneous
Outline: (§3)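 Female SCID mice bearing sc MX-1 brei (0.2 cc of 1:10, day 0), size-matched on day 15, 10 per group. Inhibitor 5, 12.5 or 25 mg/kg/day by sc osmotic minipump for 14 days from day 18; cyclophosphamide 12.5 mg/kg ip on days 20, 24 and 28. Volumes from caliper L×W²/2; TGI versus cyclophosphamide alone.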

MX1 [12] = assay: Potentiation of cyclophosphamide-induced cytotoxicity against human MX1 cells xenografted in SCID mouse assessed as growth inhibition at 12.5 mg/kg/day, sc osmotic minipump after 48 days relative to cyclophosphamide monotherapy; format: functional; details: route subcutaneous; outline: as §3
MX1 [13] = assay: Potentiation of cyclophosphamide-induced cytotoxicity against human MX1 cells xenografted in SCID mouse assessed as growth inhibition at 25 mg/kg/day, sc osmotic minipump after 48 days relative to cyclophosphamide monotherapy; format: functional; details: route subcutaneous; outline: as §3
MX1 [14] = assay: Potentiation of carboplatin-induced cytotoxicity against human MX1 cells xenografted in SCID mouse assessed as growth inhibition at 50 mg/kg/day, sc osmotic minipump after 42 days relative to carboplatin monotherapy; format: functional; details: route subcutaneous; outline: as §2
MX1 [15] = assay: Potentiation of carboplatin-induced cytotoxicity against human MX1 cells xenografted in SCID mouse assessed as growth inhibition at 25 mg/kg/day, sc osmotic minipump after 42 days relative to carboplatin monotherapy; format: functional; details: route subcutaneous; outline: as §2
[16] = Oral bioavailability in CD1 mouse at 10 mg/kg; format: ADME, organism-based; details: in vivo
Outline: (§4)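 Mouse PK: oral dose 10 mg/kg in 2.5% EtOH, 1 drop Tween-80, 25% PEG400 in PBS; iv dose 3 mg/kg in 2.5% EtOH, 5% DMSO, 1 drop Tween-80, 25% PEG400 in PBS. Oral bioavailability, iv half-life, oral AUC and Cmax derived from plasma profiles.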

[17] = Half life in CD1 mouse at 3 mg/kg, iv; format: ADME, organism-based; design: dose 3 mg/kg, route intravenous; details: in vivo; outline: as §4
[18] = AUC in CD1 mouse at 10 mg/kg, po; format: ADME, organism-based; design: dose 10 mg/kg, route oral; details: plasma; outline: as §4
[19] = Cmax in CD1 mouse at 10 mg/kg, po; format: ADME, organism-based; design: dose 10 mg/kg, route oral; details: in vivo; outline: as §4
[20] = Volume of distribution at steady state in CD1 mouse at 10 mg/kg; format: ADME, organism-based; design: dose 10 mg/kg; details: in vivo, read-out: Vdss
[21] = Clearance in CD1 mouse at 10 mg/kg; format: ADME, organism-based; design: dose 10 mg/kg; details: in vivo
Outline: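 Mouse pharmacokinetics. Oral dose of 10 mg/kg in 2.5% EtOH, 1 drop Tween-80 and 25% PEG400 in PBS. Intravenous dose of 3 mg/kg in 2.5% EtOH, 5% DMSO, 1 drop Tween-80 and 25% PEG400 in PBS.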

[22] = Oral bioavailability in Sprague-Dawley rat at 5 mg/kg; format: ADME, organism-based; details: in vivo
[23] = Half life in Sprague-Dawley rat at 5 mg/kg, iv; format: ADME, organism-based; design: dose 5 mg/kg, route intravenous; details: in vivo
[24] = AUC in Sprague-Dawley rat at 5 mg/kg, po; format: ADME, organism-based; design: dose 5 mg/kg, route oral; details: plasma
[25] = Cmax in Sprague-Dawley rat at 5 mg/kg, po; format: ADME, organism-based; design: dose 5 mg/kg, route oral; details: in vivo

C[C@]1(c2nc3c(C(N)=O)cccc3[nH]2)CCCN1 [VELIPARIB]
fraction unbound at 5 µM [1]: 0.59 | fraction unbound at 5 µM [2]: 0.59 | Activity (B16-F10 [3]): 2452 mm3 | TGI (B16-F10 [4]): 28% | TGI (B16-F10 [5]): 64% | TGI (B16-F10 [6]): 60% | TGI (B16-F10 [7]): 43% | TGI (MX1 [8]): 21% | TGI (MX1 [9]): 58% | TGI (MX1 [10]): 17% | TGI (MX1 [11]): 31% | TGI (MX1 [12]): 33% | TGI (MX1 [13]): 61% | TGI (MX1 [14]): 91% | TGI (MX1 [15]): 78% | bioavailability [16]: 92% | half-life [17]: 1.6 h | AUC [18]: 2200 ng·h/mL | Cmax [19]: 1600 ng/mL | Vd [20]: 9.4 L/kg | clearance [21]: 68.3 mL/min/kg | bioavailability [22]: 61% | half-life [23]: 1.2 h | AUC [24]: 1500 ng·h/mL | Cmax [25]: 500 ng/mL

Source: ChEMBL document CHEMBL1139389, “Discovery of the Poly(ADP-ribose) polymerase (PARP) inhibitor 2-[(R)-2-methylpyrrolidin-2-yl]-1H-benzimidazole-4-carboxamide (ABT-888) for the treatment of cancer” (J Med Chem, 2009)
